The text below walks through data of ChEMBL document CHEMBL2150909, “Imidazo[1,2-a]pyridines: orally active positive allosteric modulators of the metabotropic glutamate 2 receptor” (J Med Chem, 2012).

Data set [1] in a line: Tmax in Sprague-Dawley rat at 10 mg/kg, po and 1.25 mg/kg, iv. Particulars: in vivo. The class given is ADME, organism-based. Summed up:
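Rat pharmacokinetics in Sprague−Dawley rats: oral 10 mg/kg and intravenous 1.25 mg/kg, formulated in 20% HP-β-CD at pH 4. Plasma profiles used for Cmax, tmax, AUC0−inf and t1/2. Reported as geometric means of at least two runs ± SEM.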

The nature of data set [2]: Drug uptake in SPF Swiss mouse brain at 10 mg/kg, sc after 2 hrs. To be noted: read-out: Drug uptake. The class given is ADME, organism-based. The arrangement: dose 10 mg/kg, route subcutaneous. In a few lines:
(§1)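 Male Swiss SPF mice dosed subcutaneously at 10 mg/kg in 20% HP-β-CD, pH 4. Brain levels measured in ng/g and plasma levels in ng/mL at the stated time, with brain/plasma ratio; geometric mean of at least two runs ± SEM.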

The nature of data set [3]: Clearance in Sprague-Dawley rat at 10 mg/kg, po and 1.25 mg/kg, iv. To be noted: in vivo. The data set is classed as ADME, organism-based. In a few lines:
(§2)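 Male Sprague-Dawley rats given 10 mg/kg orally and/or 1.25 mg/kg intravenously; compound formulated in 20% HP-β-CD at pH 4. Cmax, tmax, AUC0−inf, t1/2, clearance and oral bioavailability F derived from plasma levels; geometric mean of at least two runs ± SEM.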

The nature of data set [4]: Metabolic stability of human liver microsomes assessed as compound metabolized at 5 uM after 15 mins. The data set is classed as ADME, Microsome. Particulars: read-out: Drug metabolism. Summed up: (§3)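 Test compound at 5 μM incubated 15 min with rat or human liver microsomes; read-out is percent of compound metabolized.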
Data set [5] is described as follows: Ratio of drug level in brain to plasma of SPF Swiss mouse at 10 mg/kg, sc after 2 hrs. The class given is ADME, organism-based. Also noted: dose 10 mg/kg, route subcutaneous. Particulars: read-out: BPR. In a few lines: (§4)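 Male Swiss SPF mice, single subcutaneous dose of 10 mg/kg in 20% HP-β-CD at pH 4. Brain levels (ng/g) and plasma levels (ng/mL) measured at the stated time after dosing; brain-to-plasma ratio taken from these. Geometric mean of at least two runs ± SEM.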

A short description of data set [6]: Ratio of drug level in brain to plasma of SPF Swiss mouse at 10 mg/kg, sc after 1 hr. The arrangement: dose 10 mg/kg, route subcutaneous. The class given is ADME, organism-based. Particulars: read-out: BPR. In a few lines: as §4
A short description of data set [7]: AUC (0 to infinity) in Sprague-Dawley rat at 10 mg/kg, po and 1.25 mg/kg, iv. The data set is classed as ADME, organism-based. To be noted: plasma. Summed up:
as §2

The nature of data set [8]: Cmax in Sprague-Dawley rat at 10 mg/kg, po and 1.25 mg/kg, iv. Particulars: in vivo. The data set is classed as ADME, organism-based. In a few lines:
as §2

Data set [9] can be described thus: Drug uptake in SPF Swiss mouse brain at 10 mg/kg, sc after 4 hrs. The data set is classed as ADME, organism-based. To be noted: read-out: Drug uptake. Also noted: dose 10 mg/kg, route subcutaneous. In a few lines: as §1
Data set [10] can be described thus: Ratio of drug level in brain to plasma of SPF Swiss mouse at 10 mg/kg, sc after 4 hrs. The data set is classed as ADME, organism-based. Also noted: dose 10 mg/kg, route subcutaneous. Particulars: read-out: BPR. In a few lines:
as §4

Data set [11] is described as follows: Oral bioavailability in Sprague-Dawley rat at 10 mg/kg. The class given is ADME, organism-based. Particulars: in vivo. Summed up: as §2
Data set [12] in a line: Metabolic stability of Sprague-Dawley rat liver microsomes assessed as compound metabolized at 5 uM after 15 mins. Particulars: read-out: Drug metabolism. The data set is classed as ADME, Microsome. In a few lines:
as §3

The nature of data set [13]: Plasma concentration in SPF Swiss mouse at 10 mg/kg, sc after 4 hrs. The data set is classed as ADME, organism-based. Also noted: dose 10 mg/kg, route subcutaneous. Summed up: as §1
The nature of data set [14]: Half life in Sprague-Dawley rat at 10 mg/kg, po and 1.25 mg/kg, iv. The data set is classed as ADME, organism-based. To be noted: in vivo. In a few lines: as §2
Data set [15] is described as follows: Plasma concentration in SPF Swiss mouse at 10 mg/kg, sc after 1 hr. The class given is ADME, organism-based. The arrangement: dose 10 mg/kg, route subcutaneous. In a few lines: as §1
Data set [16] in a line: Drug uptake in SPF Swiss mouse brain at 10 mg/kg, sc after 1 hr. Also noted: dose 10 mg/kg, route subcutaneous. Particulars: read-out: Drug uptake. The data set is classed as ADME, organism-based. Summed up:
as §1

Data set [17] is described as follows: Plasma concentration in SPF Swiss mouse at 10 mg/kg, sc after 2 hrs. The class given is ADME, organism-based. The arrangement: dose 10 mg/kg, route subcutaneous. Summed up: as §1
The target in data set [18] is T1, Metabotropic glutamate receptor 2 (Homo sapiens, UniProt Q14416). The experiment in a line: Agonist activity at human mGlu 2 expressed in CHO cells by PAM assay relative to glutamate. The class given is functional, cell-based. Summed up:
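The assay measured [35S]GTPγS binding to membranes from CHO cells expressing human mGluR2. Cells were butyrate-stimulated (5 mM, 24 h) before membranes were prepared. Membranes were preincubated for 30 min at 30 °C in HEPES pH 7.4 buffer (NaCl, MgCl2, 50 μM GDP) with compound (0.3 nM–50 μM, 11 concentrations) plus EC25 glutamate. [35S]GTPγS (0.1 nM final) was then added for 30 min at 30 °C. Bound label was collected by filtration and counted. Runs were done at least in triplicate with duplicate points, and a four-parameter logistic fit gave the values.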
Target sequence in this assay (Q14416 19-872 limits assumed): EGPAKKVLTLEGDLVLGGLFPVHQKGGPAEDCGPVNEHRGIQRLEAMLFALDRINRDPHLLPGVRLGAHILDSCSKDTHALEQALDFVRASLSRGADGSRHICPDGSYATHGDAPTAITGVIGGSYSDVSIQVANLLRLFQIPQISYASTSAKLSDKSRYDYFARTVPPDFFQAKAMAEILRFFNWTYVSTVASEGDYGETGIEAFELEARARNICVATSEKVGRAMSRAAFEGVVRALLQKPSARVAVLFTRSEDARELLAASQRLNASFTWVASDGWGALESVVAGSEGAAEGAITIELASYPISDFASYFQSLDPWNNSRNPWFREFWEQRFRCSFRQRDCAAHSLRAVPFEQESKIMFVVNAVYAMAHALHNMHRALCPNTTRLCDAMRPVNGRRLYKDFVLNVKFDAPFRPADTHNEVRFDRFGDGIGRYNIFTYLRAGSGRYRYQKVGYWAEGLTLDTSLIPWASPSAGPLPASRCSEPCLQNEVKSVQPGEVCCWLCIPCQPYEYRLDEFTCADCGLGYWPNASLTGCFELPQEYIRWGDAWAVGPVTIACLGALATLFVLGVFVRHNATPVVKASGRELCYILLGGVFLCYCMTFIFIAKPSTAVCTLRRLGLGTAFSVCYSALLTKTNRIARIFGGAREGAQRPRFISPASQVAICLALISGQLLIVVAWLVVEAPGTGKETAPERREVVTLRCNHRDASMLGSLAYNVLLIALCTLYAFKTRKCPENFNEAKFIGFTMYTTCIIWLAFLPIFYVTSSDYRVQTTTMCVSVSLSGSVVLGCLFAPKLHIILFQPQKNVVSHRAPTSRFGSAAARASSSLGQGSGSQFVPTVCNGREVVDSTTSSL

Data set [19] addresses T1, Metabotropic glutamate receptor 2. The data set can be described thus: Agonist activity at human mGlu 2 expressed in CHO cells assessed as [35S]GTPgammaS binding by liquid scintillation analysis. The class given is functional, cell-based. In a few lines: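 Membranes from butyrate-stimulated (5 mM, 24 h) CHO cells expressing human mGlu2. Preincubated 30 min at 30 °C in HEPES pH 7.4 with NaCl, MgCl2, 50 μM GDP and saponin; modulator 0.3 nM–50 μM, no added glutamate. [35S]GTPγS 0.1 nM final, 30 min at 30 °C, filtered, scintillation counted. Nonspecific binding defined with cold GTP; 11 concentrations in duplicate, ≥3 curves.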
For orientation: GTPγS resists hydrolysis and so accumulates on activated G proteins.
Target sequence in this assay (Q14416 whole entry): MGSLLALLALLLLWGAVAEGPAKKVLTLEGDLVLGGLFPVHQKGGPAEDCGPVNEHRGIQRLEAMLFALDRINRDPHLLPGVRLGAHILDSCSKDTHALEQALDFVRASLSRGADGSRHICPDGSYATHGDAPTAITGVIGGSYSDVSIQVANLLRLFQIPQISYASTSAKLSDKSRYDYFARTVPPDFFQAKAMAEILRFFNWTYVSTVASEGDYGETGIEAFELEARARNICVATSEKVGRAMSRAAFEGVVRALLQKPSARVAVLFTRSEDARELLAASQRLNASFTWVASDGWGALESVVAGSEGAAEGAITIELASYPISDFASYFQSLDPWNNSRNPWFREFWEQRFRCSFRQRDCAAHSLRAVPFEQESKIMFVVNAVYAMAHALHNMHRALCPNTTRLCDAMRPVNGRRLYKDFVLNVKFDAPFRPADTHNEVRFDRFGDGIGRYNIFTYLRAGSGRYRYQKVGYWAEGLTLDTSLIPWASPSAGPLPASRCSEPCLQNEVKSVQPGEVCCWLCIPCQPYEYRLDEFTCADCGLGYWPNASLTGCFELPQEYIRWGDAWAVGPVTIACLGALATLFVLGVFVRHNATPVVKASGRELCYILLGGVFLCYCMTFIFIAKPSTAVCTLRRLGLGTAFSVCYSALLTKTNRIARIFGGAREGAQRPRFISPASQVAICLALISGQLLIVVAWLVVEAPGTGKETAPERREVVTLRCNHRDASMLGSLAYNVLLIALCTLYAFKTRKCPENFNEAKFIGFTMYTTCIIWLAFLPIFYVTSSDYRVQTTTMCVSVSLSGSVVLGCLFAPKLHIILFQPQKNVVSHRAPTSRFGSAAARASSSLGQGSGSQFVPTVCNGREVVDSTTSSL

Data set [20] in a line: Half life in Sprague-Dawley rat at 10 mg/kg, po and 2.5 mg/kg, iv. The class given is ADME, organism-based. To be noted: in vivo. In a few lines: (§5)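 Rat PK: compounds formulated in 20% HP-β-CD at pH 4 and given orally and intravenously. Values are geometric means of at least two runs ± SEM.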
A short description of data set [21]: Clearance in Sprague-Dawley rat at 10 mg/kg, po and 2.5 mg/kg, iv. The class given is ADME, organism-based. To be noted: in vivo.
Data set [22] in a line: AUC (0 to infinity) in Sprague-Dawley rat at 10 mg/kg, po and 2.5 mg/kg, iv. The data set is classed as ADME, organism-based. To be noted: plasma. Summed up:
as §5

A short description of data set [23]: Tmax in Sprague-Dawley rat at 10 mg/kg, po and 2.5 mg/kg, iv. To be noted: in vivo. The class given is ADME, organism-based. In a few lines: as §5
Data set [24] is described as follows: Cmax in Sprague-Dawley rat at 10 mg/kg, po and 2.5 mg/kg, iv. The data set is classed as ADME, organism-based. Particulars: in vivo. In a few lines: as §5

Each structure is given as a SMILES string.

In the case of `N#Cc1c(-c2ccc(Oc3ccccc3)cc2)ccn2c(CC(F)(F)F)cnc12`, in data set [1], the Tmax turned out to be 30 min. The concentration at 2 h worked out at 1530 ng/g in data set [2] and 893 ng/mL in [17]. In addition, the clearance in data set [3] is 56.7 mL/min/kg. For the same compound, the metabolised at 0.25 h, 5 µM in [4] and in data set [12] was 23% in each case. Besides, in data set [5], the Kp at 2 h is 1.7. Also, the Kp at 1 h in data set [6] is 1.8. Also, in data set [7], the AUC(0-inf) was determined as 714 ng·h/mL. The compound further showed a maximum concentration (Cmax) in data set [8] of 274 ng/mL. Moreover, the concentration at 4 h is 221 ng/g in [9] and 114 ng/mL in data set [13]. Moreover, the Kp at 4 h in [10] was 1.9. Also, the bioavailability in [11] turned out to be 27%. The half-life in [14] was 126 min. Besides, the values for the concentration at 1 h in [15] and in data set [16] were 1040 ng/mL and 1840 ng/g, respectively.
With `N#Cc1c(-c2ccc3c(c2)OCCN3)ccn2c(CC(F)(F)F)cnc12`, the metabolised at 0.25 h, 5 µM in data set [4] was determined as 45%; in data set [12], 100%. For the same compound, the maximal response (Emax) in data set [18] was 232%. Besides, the EC50 in [19] is 1660 nM.
With `N#Cc1c(-c2cc(Cl)c3c(ccn3CC3CC3)c2)ccn2c(CC(F)(F)F)cnc12`, the metabolised at 0.25 h, 5 µM was found to be 19% in [4] and 74% in data set [12]. Further, the Emax in [18] came out at 200%.
In the case of `N#Cc1c(-c2ccc(N3CCOCC3)c(Cl)c2)ccn2c(CC(F)(F)F)cnc12`, the maximal effect (Emax) in data set [18] was determined as 167%.
As to `Cn1ccc2cc(-c3ccn4c(CC(F)(F)F)cnc4c3C#N)ccc21`, the metabolised at 0.25 h, 5 µM worked out at 28% in data set [4] and 55% in data set [12]. The compound further yielded an Emax in data set [18] of 154%.
The compound `N#Cc1c(-c2ccc3c(ccn3[C@H]3CC[C@H](O)CC3)c2)ccn2c(CC(F)(F)F)cnc12` had a half-life in [20] of 168 min. Also, the concentration at 2 h worked out at 469 ng/g in [2] and 4500 ng/mL in [17]. In addition, the metabolised at 0.25 h, 5 µM in data set [4] is 4%; in [12], 15%. For the same compound, the Kp at 2 h in data set [5] came out at 0.1. In [18], this compound came in with an Emax of 237%. In addition, in data set [6], the Kp at 1 h was found to be 0.1. In addition, in [21], the clearance was 11.7 mL/min/kg. Also, the values for the concentration at 4 h in [9] and in [13] were 280 ng/g and 3860 ng/mL, respectively. For the same compound, in data set [10], the Kp at 4 h amounted to 0.1. Further, the 50% effective concentration (EC50) in [19] was 330 nM. The bioavailability in data set [11] is 50%. In data set [22], this compound gave an AUC(0-inf) of 7520 ng·h/mL. In data set [23], the Tmax amounted to 1.7 h. Further, the concentration at 1 h in data set [15] was found to be 4170 ng/mL; in [16], 322 ng/g. Moreover, the highest concentration (Cmax) in data set [24] turned out to be 1060 ng/mL.
For `N#Cc1c(-c2cc(Cl)c3[nH]ccc3c2)ccn2c(CC(F)(F)F)cnc12`, the results for the metabolised at 0.25 h, 5 µM in data set [4] and in data set [12] were 35% and 49%, respectively. The same compound registered a maximum response (Emax) in data set [18] of 277%. Besides, the EC50 in data set [19] came out at 320 nM.
`N#Cc1c(-c2ccc3c(ccn3C3CCOCC3)c2)ccn2c(CC(F)(F)F)cnc12`: in [20], the half-life is 55.2 min. Further, the values for the concentration at 2 h in data set [2] and in data set [17] were 50 ng/g and 95 ng/mL, respectively. The metabolised at 0.25 h, 5 µM in data set [4] is 23%; in data set [12], 28%. For the same compound, the Kp at 2 h in data set [5] was found to be 0.5. The compound further registered an Emax in [18] of 442%. For the same compound, the Kp at 1 h in data set [6] was 0.8. Besides, the clearance in data set [21] was 83.3 mL/min/kg. Moreover, in [19], the EC50 turned out to be 501 nM. Besides, the bioavailability in [11] was 15%. For the same compound, the area under the curve AUC(0-inf) in data set [22] is 281 ng·h/mL. Also, the time of peak concentration (Tmax) in data set [23] amounted to 0.5 h. The results for the concentration at 1 h in data set [15] and in data set [16] were 932 ng/mL and 704 ng/g, respectively. For the same compound, the concentration in [24] peaked (Cmax) at 216 ng/mL.

For orientation: Tmax means the time from dosing to the highest level. By AUC(0-inf) is commonly meant total exposure, with the tail of the curve extrapolated. Read a low AUC(0-inf) as low exposure. By Cmax is commonly meant the peak of the concentration-time curve. As usually defined, the bioavailability is the share of a dose that reaches the circulation, judged against a reference dose that is usually intravenous. The half-life is the time in which the quantity being followed falls by half. Read a low half-life as fast loss. In general, Emax refers to the size of the effect at its maximum, as opposed to the concentration needed. In general, EC50 refers to the midpoint of the concentration-response curve.
